ChEMBL document CHEMBL1148450, “Novel amino acid derived natural products from the ascidian Atriolum robustum: identification and pharmacological characterization of a unique adenosine derivative” (J Med Chem, 2004)

Experiments:
Adenosine receptor A3 [1] = target: T1, Adenosine receptor A3 (Homo sapiens, UniProt P0DMS8); assay: Inhibition of forskolin-stimulated cAMP accumulation in chinese hamster ovary cell membranes expressing human adenosine A3 receptor; assay type: functional, cell-based
T1 sequence (P0DMS8 whole entry): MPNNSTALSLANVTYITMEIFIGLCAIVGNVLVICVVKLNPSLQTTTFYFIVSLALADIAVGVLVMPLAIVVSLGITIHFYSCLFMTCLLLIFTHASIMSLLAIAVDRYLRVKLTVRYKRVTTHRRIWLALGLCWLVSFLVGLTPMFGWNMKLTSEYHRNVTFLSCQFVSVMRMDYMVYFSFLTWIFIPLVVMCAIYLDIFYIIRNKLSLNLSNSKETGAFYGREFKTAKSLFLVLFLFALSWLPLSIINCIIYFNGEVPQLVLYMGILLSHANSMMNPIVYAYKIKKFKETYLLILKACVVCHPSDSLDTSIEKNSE

Adenosine receptor A2a [2] = target: T2, Adenosine receptor A2a (Rattus norvegicus, UniProt P30543); assay: Displacement of [3H]NECA from Adenosine A2A receptor of rat striatal membranes; assay type: cell membranes, Membrane
T2 sequence (P30543 whole entry): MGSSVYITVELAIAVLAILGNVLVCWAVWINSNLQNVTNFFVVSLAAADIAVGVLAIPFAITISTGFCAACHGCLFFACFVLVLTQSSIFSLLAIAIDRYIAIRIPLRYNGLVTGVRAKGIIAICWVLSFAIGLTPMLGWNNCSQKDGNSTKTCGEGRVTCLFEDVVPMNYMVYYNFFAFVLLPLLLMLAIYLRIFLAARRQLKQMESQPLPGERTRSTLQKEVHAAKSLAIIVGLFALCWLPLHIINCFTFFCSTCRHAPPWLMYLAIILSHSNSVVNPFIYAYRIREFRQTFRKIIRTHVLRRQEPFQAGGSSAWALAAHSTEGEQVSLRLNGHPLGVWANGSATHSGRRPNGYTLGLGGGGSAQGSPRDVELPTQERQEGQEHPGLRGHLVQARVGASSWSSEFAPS

Adenosine receptor A3 [3] = target: T1, Adenosine receptor A3; assay: Displacement of [3H]PSB-11 from human adenosine A3 receptor expressed in CHO cells; assay type: cell-based
Method in brief: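 Membranes came from CHO cells stably expressing human A3AR. They were incubated with 0.5 nM [3H]PSB-11 in 50 mM Tris-HCl, pH 7.4, for 45 min, and 100 µM R-PIA defined nonspecific binding. Bound radioactivity was collected on GF/B filters and scintillation-counted. Seven to nine test concentrations were used; run twice, each in duplicate.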

Adenosine receptor A2b [4] = target: T3, Adenosine receptor A2b (Homo sapiens, UniProt P29275); assay: Binding affinity towards human adenosine A2B receptor in VA13 fibroblasts as […] at 10 uM; Less than 10% inhibition; assay type: functional
T3 sequence (P29275 whole entry): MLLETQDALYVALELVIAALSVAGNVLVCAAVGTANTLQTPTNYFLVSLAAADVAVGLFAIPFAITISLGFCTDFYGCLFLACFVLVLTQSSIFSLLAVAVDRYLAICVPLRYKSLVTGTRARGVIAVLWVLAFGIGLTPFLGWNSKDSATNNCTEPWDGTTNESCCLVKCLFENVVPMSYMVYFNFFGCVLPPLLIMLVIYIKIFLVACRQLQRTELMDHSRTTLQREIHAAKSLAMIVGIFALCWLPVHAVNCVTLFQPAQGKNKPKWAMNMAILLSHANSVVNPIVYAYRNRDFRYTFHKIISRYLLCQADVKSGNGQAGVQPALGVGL

[5] = target: T4, Adenosine receptor A1 (Rattus norvegicus) (UniProt P25099); assay: Binding affinity against adenosine A1 receptor in the presence of GTP relative to the absence of GTP
T4 sequence (whole entry): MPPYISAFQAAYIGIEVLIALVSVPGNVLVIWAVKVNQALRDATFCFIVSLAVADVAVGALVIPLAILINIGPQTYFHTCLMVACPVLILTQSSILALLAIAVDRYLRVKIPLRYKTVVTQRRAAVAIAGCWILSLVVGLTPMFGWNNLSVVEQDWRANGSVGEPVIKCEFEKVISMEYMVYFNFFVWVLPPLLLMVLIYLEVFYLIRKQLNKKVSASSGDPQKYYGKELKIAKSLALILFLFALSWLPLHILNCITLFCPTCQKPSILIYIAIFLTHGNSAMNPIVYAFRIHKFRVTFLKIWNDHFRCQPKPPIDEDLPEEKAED

Adenosine receptor A2b [6] = target: T3, Adenosine receptor A2b; assay: Displacement of [3H]PSB-298 from human adenosine A2B receptor expressed in HEK293 cells at 10 uM; Less than 10% inhibition; assay type: cell-based
Adenosine receptor A1 [7] = target: T5, Adenosine receptor A1 (Rattus norvegicus, UniProt P25099); assay: Displacement of [3H]CCPA from adenosine A1 receptor of rat cortical membranes; assay type: cell membranes, Membrane
T5 sequence (P25099 whole entry): T4 sequence (whole entry)
Method in brief: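 Rat brain cortical membranes at about 70 µg/mL protein, with 0.5 nM [3H]CCPA in 50 mM Tris-HCl pH 7.4, 23 °C for 90 min. Nonspecific binding was set with 10 µM 2-chloroadenosine. Bound ligand was collected by GF/B filtration and counted by scintillation. The test compound came from DMSO at 7–9 concentrations spanning 3 orders of magnitude. Three experiments were run, each in duplicate.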

Adenosine receptor A1 [8] = target: T5, Adenosine receptor A1; assay: Displacement of [3H]R-PIA from adenosine A1 receptor of rat cortical membranes; assay type: cell membranes, Membrane
Adenosine receptor A2a [9] = target: T2, Adenosine receptor A2a; assay: Displacement of [3H]-MSX-2 from Adenosine A2A receptor of rat striatal membranes; assay type: cell membranes, Membrane
Method in brief: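 Rat striatal membranes (protein ca. 70 µg/mL) were incubated with 1 nM [3H]MSX-2 in 50 mM Tris-HCl, pH 7.4, for 30 min at 23 °C. […] Filtration was on PEI-presoaked GF/B filters with scintillation counting. Seven to nine concentrations (DMSO stock) spanned 3 log units; three experiments, each in duplicate.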

Adenosine receptor A1 [10] = target: T5, Adenosine receptor A1; assay: Displacement of [3H]DPCPX from adenosine A1 receptor of rat cortical membranes with GTP; assay type: cell membranes, Membrane
Method in brief: (§1)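 Cortical A1 assay as for [3H]CCPA (50 mM Tris-HCl pH 7.4, 23 °C, 90 min, ~70 µg/mL protein) but with [3H]DPCPX as radioligand and 10 µM unlabeled DPCPX for nonspecific binding. Curves were run without and with 100 µM GTP and fitted by nonlinear regression to apparent IC50s. GTP shift = IC50(+GTP)/IC50(−GTP). Two experiments, each in duplicate.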

Adenosine receptor A1 [11] = target: T5, Adenosine receptor A1; assay: Displacement of [3H]DPCPX from adenosine A1 receptor of rat cortical membranes without GTP; assay type: cell membranes, Membrane; method in brief: as §1
[12] = target: T6, Adenosine receptor A3 (Homo sapiens) (UniProt P0DMS8); assay: Percent efficacy for inhibition of human adenosine A3 receptor activity relative to NECA; assay type: functional
T6 sequence (whole entry): T1 sequence (P0DMS8 whole entry)

Adenosine receptor A1 [13] = target: T5, Adenosine receptor A1; assay: Displacement of [3H]DPCPX from adenosine A1 receptor of rat cortical membranes; assay type: cell membranes, Membrane
Method in brief: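 Run as the rat cortical membrane A1 assay (50 mM Tris-HCl pH 7.4, 23 °C, 90 min) but with [3H]DPCPX as radioligand. Nonspecific binding was set with 10 µM unlabeled DPCPX. Binding was measured without and with 100 µM GTP, and IC50 came from nonlinear regression. GTP shift is the IC50 with GTP divided by the IC50 without GTP. Two experiments were run, each in duplicate.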

Adenosine receptor A2b [14] = target: T3, Adenosine receptor A2b; assay: Displacement of [3H]PSB-298 from human adenosine A2B receptor expressed in HEK293 cells at 10 uM; assay type: cell-based
Adenosine receptor A1 [15] = target: T5, Adenosine receptor A1; assay: Displacement of [3H]DPCPX from rat Adenosine A1 receptor of cortical membranes; assay type: cell membranes, Membrane; method in brief: as §1
Adenosine receptor A1 [16] = target: T5, Adenosine receptor A1; assay: Displacement of [3H]CCPA from Adenosine A1 receptor of rat cortical membranes; assay type: cell membranes, Membrane
Method in brief: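 A1 binding used rat cortical membranes (ca. 70 µg/mL protein) with 0.5 nM [3H]CCPA in 50 mM Tris-HCl, pH 7.4, for 90 min at 23 °C. 10 µM 2-chloroadenosine defined nonspecific binding. Separation was by GF/B filtration and scintillation counting. Inhibition curves had seven to nine concentrations across 3 orders of magnitude; three separate experiments, each in duplicate.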

IC50 (Adenosine receptor A3 [1]) [µM] | Ki (Adenosine receptor A2a [2]) [µM] | Ki (Adenosine receptor A3 [3]) [µM] | Ki (Adenosine receptor A2b [4]) [µM] | Ratio [5] | Ki (Adenosine receptor A2b [6]) [µM] | Ki (Adenosine receptor A1 [7]) [µM] | Ki (Adenosine receptor A1 [8]) [µM] | Ki (Adenosine receptor A2a [9]) [µM] | IC50 (Adenosine receptor A1 [10]) [µM] | IC50 (Adenosine receptor A1 [11]) [µM] | Efficacy [12] [%] | Ki (Adenosine receptor A1 [13]) [µM] | Ki (Adenosine receptor A2b [14]) [µM] | Ki (Adenosine receptor A1 [15]) [µM] | Ki (Adenosine receptor A1 [16]) [µM] | SMILES
71 | 1.18 | 0.68 | 8.2 | 22.2 | 13.9 | 0.15 | 0.24 | 1.13 | 15.1 | 0.68 | 46 | 0.21 | – | – | – | CSC[C@H]1O[C@@H](n2cnc3c(N)ncnc32)[C@H](O)[C@@H]1O [METHYLTHIOADENOSINE]
– | – | – | – | 22.8 | – | – | – | – | 0.125 | 0.005 | – | – | – | – | – | CC(=O)O[C@]1(C(C)=O)CC[C@H]2[C@@H]3C=C(Cl)C4=CC(=O)[C@@H]5C[C@@H]5[C@]4(C)[C@H]3CC[C@@]21C [CYPROTERONE ACETATE]
– | – | – | – | 1.2 | – | – | – | – | 14.7 | 12.5 | – | – | – | – | – | Cn1cnc2c(N)ncnc21
6.7 | – | 6.94 | – | 6.2 | – | – | – | 17.1 | 143 | 23 | 56 | – | > 10 | 9.45 | 3.26 | CO/C(=C\c1ccc(O)cc1)C(=O)O[C@@H]1[C@H](OC(=O)/C=C/c2c[nH]cn2)[C@@H](CSC)O[C@H]1n1cnc2c(N)ncnc21
